Assay results pooled from the literature.
MET Y1235D: Hepatocyte growth factor receptor (MET, Homo sapiens, UniProt P08581, Y1235D)
MET: Hepatocyte growth factor receptor (MET, Homo sapiens, UniProt P08581)
MET M1250T: Hepatocyte growth factor receptor (MET, Homo sapiens, UniProt P08581, M1250T)

Structure (SMILES) | target | assay | setting | remaining binding [%]
Cc1cnn2ncc(-c3ccnc(N(C)C)n3)c2c1 | MET Y1235D | binding | 1 µM | 87
Cc1c(C(=O)O)cc(-c2ccc(C3CCNCC3)cc2)c2ccc(-c3ccc(C(F)(F)F)cc3)cc12 | MET | cell-free assay, competition with immobilised ligand | 1 µM | 100
N[C@H]1CCN(c2nccc(-c3cnn4ncccc34)n2)C1 | MET M1250T | binding | 1 µM | 100
COc1cnc(Nc2cccc(S(N)(=O)=O)c2)nc1N1CCN(c2ccccc2)CC1 | MET Y1235D | binding, competition with immobilised ligand | 1 µM | 100
CC(=O)N1CCC(c2ccc(C(=O)NC3=NCCN3)cc2C(F)(F)F)CC1 | MET Y1235D | cell-free assay, competition with immobilised ligand | 1 µM | 100
C[C@@H]1CCN(c2nccc(-c3cnn4ncccc34)n2)C1 | MET | binding | 1 µM | 84
O=C(Nc1c[nH]nc1C(=O)NC1CCNCC1)c1cc(F)cc(F)c1 | MET Y1235D | binding, competition with immobilised ligand | 1 µM | 100
c1cncc(-c2cccc(Nc3nccc(NC4CCCCC4)n3)c2)c1 | MET Y1235D | binding, competition with immobilised ligand | 10 µM | 73
CCN1CCN(Cc2ccc(C(=O)Nc3ccc(C)c(Oc4ccc5c(c4)CC(=O)N5)c3)cc2C(F)(F)F)CC1 | MET | binding, competition with immobilised ligand | 1 µM | 100
c1cnn2ncc(-c3ccnc(N4CCC45COC5)n3)c2c1 | MET M1250T | binding | 1 µM | 41
CC(C)CC(=O)N1CCc2nc(-c3ccc(Br)cc3)nc(N(C)Cc3ccccc3)c2C1 | MET | cell-free assay, competition with immobilised ligand | 0.1 µM | 99
O=C(NCCCN1CCOCC1)c1ccc(Nc2ncc(Cl)c(-c3ccc(Cl)s3)n2)cc1 | MET Y1235D | binding, competition with immobilised ligand | 1 µM | 99
CN1CCN(c2cnc3c(C4CCN(C(=O)c5ccc(OC(F)(F)F)cc5N)CC4)ncnc3c2)CC1 | MET M1250T | cell-free assay, competition with immobilised ligand | 1 µM | 100
COc1ccnn2ncc(-c3ccnc(N(C)C)n3)c12 | MET M1250T | binding | 1 µM | 100
CC1=C(C#N)[C@@H](c2ccc3[nH]nc(C)c3c2)C(C#N)=C(c2ccc(Cl)cc2)N1 | MET | cell-free assay, competition with immobilised ligand | 1 µM | 17.2
COc1ncc2cc3ccccc3nc2c1C#N | MET M1250T | cell-free assay, competition with immobilised ligand | 5 µM | 100
CN(C)c1ncc(F)c(-c2cnn3ncccc23)n1 | MET Y1235D | binding | 1 µM | 100
Cc1cnc(Nc2ccc(C(=O)N3CCC(N4CCCC4)CC3)cc2)nc1-c1cc2ccccc2s1 | MET M1250T | binding, competition with immobilised ligand | 1 µM | 31
CO[C@@H](C)c1c(Nc2ccc([C@H](N(C)C(=O)C3CCS(=O)(=O)CC3)C(F)(F)F)cc2)cnc2cc(Cl)nn12 | MET Y1235D | cell-free assay, competition with immobilised ligand | 1 µM | 100
O=C(c1ccc(Nc2ncc(Cl)c(-c3cc4ccccc4s3)n2)cc1)N1CCC(N2CCCC2)CC1 | MET M1250T | binding, competition with immobilised ligand | 1 µM | 31
CC1=C(C#N)C(c2ccc3c(c2)c(NC(=O)c2ccccc2C)nn3C)C(C#N)=C(C)N1 | MET | cell-free assay, competition with immobilised ligand | 1 µM | 24
CC1CCCN1c1nccc(-c2cnn3ncccc23)n1 (stereo not shown) | MET Y1235D | binding | 1 µM | 100
